Compound activity deposited in PubChem BioAssay by Sanford-Burnham Center for Chemical Genomics.
The list is not random: actives were taken first. Their share in the collection is about 0.79%.
mIAP act – activators of mouse IAP, primary screen, biochemical, luminescence, uHTS. intestinal alkaline phosphatase [Mus musculus]. muIAP, CDP-Star luminescence, 30 min; hits give high values; 1 = vehicle-only enzyme signal, 0 = enzyme-free wells. activation factor at 10 µM. 330,000 tested, 0.24% active. AID 2805, 2010;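 active = activation factor of at least 2 at 20 µM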
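Assay system: mouse IAP enzyme / Compound: DMSO-dissolved test compounds / Timing: 30 min, room temperature / Measured by: luminescence from enzymatic CDP-Star hydrolysis / Control set: DMSO-only wells, enzyme-free buffer wells as negative control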
bIAP act – bovine intestinal alkaline phosphatase activators, primary screen, biochemical, bovine IAP, CDP-star luminescence | alkaline phosphatase, intestinal [Bos taurus] | AID 1016, 2008 | activation factor at 20 µM | purified bovine IAP, 30 min; hits give high values; fold of DMSO-control signal, blank-subtracted | 200,000 tested, 0.17% active;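 active = activation factor of 2 or more at 20 µM, a signal rise over negative controls twice the positive control's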
mIAP inh – inhibitors of mouse IAP, primary screen, biochemical, luminescence, uHTS; intestinal alkaline phosphatase [Mus musculus]; purified mouse IAP, CDP-Star luminescence, 30 min; inhibition, % at 10 µM; 330,000 tested, 0.2% active; AID 2806, 2010;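 active = inhibition of at least 40% at 10 µM in the primary screen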;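 note: plate controls were DMSO with enzyme for no effect and no enzyme wells for full effect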
hIAP act – human IAP activators, primary screen, biochemical, luminescence, uHTS | Intestinal-type alkaline phosphatase (Homo sapiens), P09923 | purified human IAP, CDP-Star luminescence, 30 min; hits give high values; 1 = vehicle-only enzyme, 0 = enzyme-free background | activation factor at 10 µM | 330,000 tested, 0.16% active;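 active = activation factor of the enzyme at least 2-fold when tested at 20 µM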
Target sequence (P09923 whole entry, looked up): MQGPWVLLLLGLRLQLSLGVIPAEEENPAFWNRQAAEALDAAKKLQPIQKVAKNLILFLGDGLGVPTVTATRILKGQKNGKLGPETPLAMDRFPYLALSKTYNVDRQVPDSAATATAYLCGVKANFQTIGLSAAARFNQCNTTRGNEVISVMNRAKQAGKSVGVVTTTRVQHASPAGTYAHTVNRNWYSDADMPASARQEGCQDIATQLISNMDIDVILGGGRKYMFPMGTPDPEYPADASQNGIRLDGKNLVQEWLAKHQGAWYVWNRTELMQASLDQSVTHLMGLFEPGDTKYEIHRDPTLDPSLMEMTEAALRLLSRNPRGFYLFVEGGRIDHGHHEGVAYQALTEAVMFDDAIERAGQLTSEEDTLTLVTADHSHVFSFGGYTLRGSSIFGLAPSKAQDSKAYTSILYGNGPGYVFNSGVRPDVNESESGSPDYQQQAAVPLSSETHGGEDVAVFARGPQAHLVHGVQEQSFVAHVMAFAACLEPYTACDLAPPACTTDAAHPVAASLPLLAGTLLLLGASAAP
bIAP inhibitor – bovine intestinal alkaline phosphatase inhibitors, primary screen, selectivity assay for TNAP inhibitor project, biochemical, bovine IAP, CDP-star luminescence; alkaline phosphatase, intestinal [Bos taurus]; purified bovine IAP, 30 min; 190,000 tested, under 10 active; inhibition, % at 20 µM; AID 1019, 2008;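 active = over 50% inhibition of intestinal alkaline phosphatase at 20 µM in the single-dose screen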
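Assay system – bovine IAP enzyme · Quantity – bovine IAP at 1/65,000,000 final dilution · Detection – CDP-star luminescence signal · Times – 30 min reaction at room temperature · Also added – CDP-star substrate at 30 µM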
hIAP block – human IAP inhibitors, primary screen, biochemical, luminescence, uHTS. AID 2544, 2010. 330,000 tested, 0.12% active. inhibition, % at 10 µM. purified IAP, CDP-Star luminescence, 30 min. Intestinal-type alkaline phosphatase (Homo sapiens), P09923;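 active = inhibition reaching a set limit with compound at 10 µM in the primary screen, cut at about 35% in these data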;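 note: plate controls were DMSO wells with enzyme for no effect and no-enzyme buffer wells for full effect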
* hit, by the source's call.

`CCc1ccc(N=Nc2ccc(O)c3[nH]cnc23)cc1` gave mIAP act 0.6, mIAP inh 40*, hIAP act 1.3 and hIAP block -33.
Cc1nc(Nc2cccc(O)c2)c2c3c(sc2n1)CCC3 was read as mIAP act 1, mIAP inh -1, hIAP act 1.2 and hIAP block -18.
Screening C[C@H](CO)N1C[C@H](C)[C@@H](CN(C)C(=O)Nc2ccc(C(F)(F)F)cc2)Oc2ccc(NC(=O)NC3CCCCC3)cc2C1=O returned mIAP act 3.1*, mIAP inh -212, hIAP act 1.2 and hIAP block -24.
For COc1ccc(C(=O)Nc2ccc3oc(-c4cccc(Cl)c4)cc(=O)c3c2O)cc1 the results were mIAP act 1, mIAP inh -4, hIAP act 1.2 and hIAP block -23.
`Cc1ccc(CSCc2nc3ccccc3[nH]2)cc1` gave bIAP act 2.3* and bIAP inhibitor -131.
For COc1ccc(N2CCN(S(=O)(=O)c3ccc4c(c3)NC(=O)C(C)S4)CC2)cc1 (stereo unspecified) the results were mIAP act 0.99, mIAP inh 1, hIAP act 0.97 and hIAP block 3.
For Cc1ccc(-c2cc(C(=O)N/N=C/c3cccnc3)n[nH]2)o1 the results were mIAP act 0.91, bIAP act 1, mIAP inh 9, hIAP act 1.2, bIAP inhibitor 0 and hIAP block -23.
Screening COc1ccc(CNC(=O)Nc2cccc3ccccc23)cc1 returned mIAP act 2.1*, bIAP act 1.2, mIAP inh -106, hIAP act 0.95, bIAP inhibitor -21 and hIAP block 5.
For CC(C)NC(=O)Nc1ccc2c(c1)C(=O)N([C@H](C)CO)C[C@H](C)[C@@H](CN(C)S(=O)(=O)c1cccs1)O2 the results were mIAP act 1.4, mIAP inh -42, hIAP act 0.98 and hIAP block 2.
Cc1cc(C2N=C(N)Nc3nc4ccccc4n32)c(C)n1-c1ccccc1Cl (stereo unspecified) was read as mIAP act 2, bIAP act 4.1*, mIAP inh -96, hIAP act 0.81, bIAP inhibitor -312 and hIAP block 20.
CC(/C=C/c1ccco1)=N\NC(=O)c1cc(C)[nH]n1 was read as mIAP act 0.59, bIAP act 1.2, mIAP inh 41*, hIAP act 1.2, bIAP inhibitor -25 and hIAP block -22.
Screening COc1ccc(NC(=O)C2CCN(S(=O)(=O)c3ccc(C)cc3)CC2)cc1OC returned mIAP act 1.2, bIAP act 0.9, mIAP inh -23, hIAP act 1.1, bIAP inhibitor 8 and hIAP block -12.
COc1ccc(C2CC(c3ccc(C(F)(F)F)cc3)=NN2c2ccc(S(N)(=O)=O)cc2)cc1 (stereo unspecified) was read as mIAP act 1.7 and mIAP inh -74.
For CSc1cccc(NC(=O)Nc2nc3c(C)cccc3s2)c1 the results were mIAP act 2.1*, mIAP inh -115, hIAP act 1.2 and hIAP block -20.
O=C(CN(C(=O)Cn1nnc(-c2ccccc2F)n1)c1cccc2c1CCCC2)NCc1ccccc1 was read as mIAP act 1.5, bIAP act 2.2*, mIAP inh -51, hIAP act 1, bIAP inhibitor -121 and hIAP block -2.
COc1cccc2c1NC(C(=O)O)C1CC=CC21 (stereo unspecified) was read as mIAP act 0.43, bIAP act 0.9, mIAP inh 57*, hIAP act 1.1, bIAP inhibitor 12 and hIAP block -7.
`CSCCC(NC(=O)c1ccccc1Cl)C(=O)NNC(=O)c1ccccc1O` (stereo unspecified) gave mIAP act 0.71, mIAP inh 29, hIAP act 1.5 and hIAP block -55.
`c1ccc(CN2CCN(CCOCCOc3ccc4c(c3)CCC4)CC2)cc1` gave mIAP act 0.97, bIAP act 0.9, mIAP inh 3, hIAP act 0.99, bIAP inhibitor 7 and hIAP block 1.
CC1Sc2ccc(S(=O)(=O)N3CCC(C(=O)NCc4ccccc4)CC3)cc2NC1=O (stereo unspecified) was read as mIAP act 1.1, mIAP inh -8, hIAP act 1.4 and hIAP block -38.
O=C(OCC(=O)N1CCOCC1)c1ccc(Cl)cc1[N+](=O)[O-] was read as mIAP act 0.98, mIAP inh 2, hIAP act 1 and hIAP block -4.
Screening Cc1ccc(C(=O)N/C(=C/c2ccc(Cl)cc2)C(=O)Nc2cccc(C(=O)O)c2)cc1 returned mIAP act 1.1, bIAP act 2.2*, mIAP inh -8, hIAP act 0.79, bIAP inhibitor -119 and hIAP block 21.
For Oc1ccc(-c2nc(-c3ccc(O)c(O)c3)cs2)cc1 the results were mIAP act 0.68, bIAP act 0.8, mIAP inh 32, hIAP act 0.62, bIAP inhibitor 16 and hIAP block 38*.
For CC(=O)c1cccc(NC(=S)NCc2ccccc2)c1 the results were mIAP act 1, mIAP inh -2, hIAP act 1.1 and hIAP block -5.
`O=C1CCCCN1CC(=O)N1CCCC(Nc2ccc(F)cc2)C1` (stereo unspecified) gave mIAP act 0.56, mIAP inh 44*, hIAP act 1.4 and hIAP block -42.
`COc1ccc(C2Nc3ccccc3C(=O)N2O)cc1CN1CCOCC1` (stereo unspecified) gave mIAP act 0.9, bIAP act 2*, mIAP inh 10, hIAP act 1.1, bIAP inhibitor -100 and hIAP block -8.
Screening CCOP(=O)(OCC)C(NC(=O)Nc1ccc(Cl)c(Cl)c1)c1ccccc1 (stereo unspecified) returned mIAP act 5*, bIAP act 0.9, mIAP inh -402, hIAP act 0.96, bIAP inhibitor 6 and hIAP block 4.
COc1ccccc1NC(=O)c1coc(=O)c(Br)c1 was read as mIAP act 0.96, mIAP inh 4, hIAP act 1 and hIAP block -4.
